ChEMBL document CHEMBL1165941, “Design and synthesis of 2,4-disubstituted polyhydroquinolines as prospective antihyperglycemic and lipid modulating agents” (Bioorg Med Chem, 2010)
pIC50: −log10 of the molar value. Active and inactive are the calls of the source. The rule behind the calls is not given here.

Key:
Rattus norvegicus [1] = experiment: Antidyslipidemic activity in Charles Foster rat assessed as reduction of Triton WR-1339-induced increase of blood total cholesterol level at 100 mg/kg, po after 18 hrs; assay type: functional; set-up: scale not given: the % may be the effect or the level left
Procedure, shortened: (§1)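 Hyperlipidemia induced by Triton WR-1339, 400 mg/kg ip, in adult male Charles Foster rats (200–225 g), five per group. Compounds were macerated in 0.2% w/v gum acacia, suspended in water and given 100 mg/kg po together with triton. Plasma was obtained by centrifugation at 2500g, 4 °C, 10 min and diluted 1:3 in saline. TC, PL and TG were measured by enzymatic methods.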

Rattus norvegicus [2] = experiment: Antihyperglycemic activity in Sprague-Dawley albino rat streptozotocin-induced beta-cell damaged diabetic model assessed as decrease of blood glucose level at 100 mg/kg, po administered 30 mins before glucose challenge measured after 24 hrs by glucometer; assay type: functional; set-up: scale not given: the % may be the effect or the level left
Procedure, shortened: (§2)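 Rats were made diabetic with streptozotocin 60 mg/kg ip in 100 mM citrate pH 4.5 after an overnight fast. Animals with glucose 144–270 mg/dl at 48 h were used, 5–6 per group. Compounds were given 100 mg/kg orally in 1.0% gum acacia. Sucrose 2.5 g/kg followed 30 min later. Glucose was read by glucostrips up to 300 min and at 24 h. Non-responders were excluded. Percent activity came from AUC versus control.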

[3] = Inhibition of glycogen phosphorylase assessed as […] phosphate release at 100 uM after 30 mins
Procedure, shortened: (§3)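 Glycogen phosphorylase was incubated with glycogen, glucose-1-phosphate, NaF and 5′-AMP for 30 min at 37 °C. The reaction was stopped with 10% TCA and 0.1 M sodium acetate. Samples were held overnight at 4 °C, then released Pi was measured.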

[4] = Inhibition of alpha-glucosidase at 100 uM after 3 mins
Procedure, shortened: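 α-Glucosidase (0.1 mg/mL, purified) was assayed in 67 mM sodium phosphate pH 6.8 with 1.0 mg/mL glutathione. The reaction was started with 3.0 mg/mL pNPG and followed at 405 nm every 30 s for 3 min.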

Rattus norvegicus [5] = experiment: Antihyperglycemic activity in po dosed Sprague-Dawley albino rat streptozotocin-induced beta-cell damaged diabetic model assessed as decrease of blood glucose level […] measured after 24 hrs by glucometer; assay type: functional
Mus musculus [6] = species: Mus musculus; experiment: Antihyperglycemic activity in C57BL/KsBom-db db/db mouse assessed as decrease in blood glucose AUC level measured on day 10 by oral glucose tolerance test (reference value: 32480 +/- 5098 %); assay type: functional; set-up: scale not given: the % may be the effect or the level left
Rattus norvegicus [7] = experiment: Antidyslipidemic activity in Charles Foster rat assessed as reduction of Triton WR-1339-induced increase of blood triglyceride level at 100 mg/kg, po after 18 hrs; assay type: functional; set-up: scale not given: the % may be the effect or the level left; procedure, shortened: as §1
Rattus norvegicus [8] = experiment: Antihyperglycemic activity in Sprague-Dawley albino rat streptozotocin-induced beta-cell damaged diabetic model assessed as decrease of blood glucose level at 100 mg/kg, po administered 30 mins before glucose challenge measured after 5 hrs by glucometer; assay type: functional; set-up: scale not given: the % may be the effect or the level left; procedure, shortened: as §2
[9] = target: Dipeptidyl peptidase 4 (Homo sapiens) (UniProt P27487); experiment: Inhibition of DPP4 at 100 uM after 15 mins by spectrofluorimeter
Chain of Dipeptidyl peptidase 4 (Homo sapiens) (P27487 whole entry, looked up): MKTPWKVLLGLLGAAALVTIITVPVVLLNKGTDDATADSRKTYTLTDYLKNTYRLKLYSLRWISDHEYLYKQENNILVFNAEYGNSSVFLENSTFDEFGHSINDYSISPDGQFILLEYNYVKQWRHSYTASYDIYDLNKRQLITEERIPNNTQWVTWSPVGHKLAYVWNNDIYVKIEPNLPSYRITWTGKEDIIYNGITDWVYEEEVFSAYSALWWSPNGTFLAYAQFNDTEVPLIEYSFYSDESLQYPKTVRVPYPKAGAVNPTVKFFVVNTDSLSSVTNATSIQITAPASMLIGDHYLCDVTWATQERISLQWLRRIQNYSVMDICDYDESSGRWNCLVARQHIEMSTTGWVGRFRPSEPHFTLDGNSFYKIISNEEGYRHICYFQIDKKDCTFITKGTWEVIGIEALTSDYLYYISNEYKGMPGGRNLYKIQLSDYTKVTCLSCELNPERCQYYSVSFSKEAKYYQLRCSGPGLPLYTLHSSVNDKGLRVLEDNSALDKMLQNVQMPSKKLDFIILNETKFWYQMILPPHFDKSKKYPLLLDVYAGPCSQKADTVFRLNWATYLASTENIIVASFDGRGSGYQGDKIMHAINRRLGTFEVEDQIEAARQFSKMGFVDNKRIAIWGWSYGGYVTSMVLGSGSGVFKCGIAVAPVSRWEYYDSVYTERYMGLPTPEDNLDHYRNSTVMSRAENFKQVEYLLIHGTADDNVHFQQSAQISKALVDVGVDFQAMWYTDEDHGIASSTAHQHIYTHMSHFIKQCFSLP
Procedure, shortened: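 DPP-IV activity was measured at 37 °C as Gly-Pro-AMC (30 µM) cleavage in Tris–HCl pH 7.4 with test compound. Fluorescence was read at excitation 355 nm and emission 460 nm. The initial rate was taken over the first 15 min.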

Rattus norvegicus [10] = experiment: Antidyslipidemic activity in Charles Foster rat assessed as reduction of Triton WR-1339-induced increase of blood phospholipid level at 100 mg/kg, po after 18 hrs; assay type: functional; set-up: scale not given: the % may be the effect or the level left; procedure, shortened: as §1
[11] = target: T1, Tyrosine-protein phosphatase non-receptor type 1 (Homo sapiens, UniProt P18031); experiment: Inhibition of PTP1B assessed as p-nitrophenolate ion production pretreated for 10 mins measured after 30 mins
T1 sequence (P18031 whole entry): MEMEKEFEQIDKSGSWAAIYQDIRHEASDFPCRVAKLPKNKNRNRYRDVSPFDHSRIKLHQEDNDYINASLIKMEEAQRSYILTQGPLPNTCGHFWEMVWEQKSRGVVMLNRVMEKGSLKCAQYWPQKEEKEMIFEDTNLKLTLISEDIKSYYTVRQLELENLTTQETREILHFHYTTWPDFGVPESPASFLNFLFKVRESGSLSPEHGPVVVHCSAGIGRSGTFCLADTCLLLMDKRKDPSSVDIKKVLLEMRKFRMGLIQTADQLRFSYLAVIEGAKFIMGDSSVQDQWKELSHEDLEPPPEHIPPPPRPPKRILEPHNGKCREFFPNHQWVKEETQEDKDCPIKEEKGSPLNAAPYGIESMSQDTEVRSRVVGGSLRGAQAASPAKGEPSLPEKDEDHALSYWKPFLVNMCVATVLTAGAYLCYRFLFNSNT
Procedure, shortened: (§4)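 PTP1B was preincubated 10 min with compound, with and without 0.01% Triton X-100. Substrate was 10 mM pNPP in 50 mM HEPES pH 7.0 with 1 mM DTT and 2 mM EDTA. After 30 min at 37 °C the reaction was stopped with 0.1 N NaOH and A410 was read. Product was calculated with ε 1.78×10⁴ M⁻¹cm⁻¹. Sodium orthovanadate served as standard. IC50 came from dose–response curves.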

[12] = target: T2, Tyrosine-protein phosphatase non-receptor type 1 (Homo sapiens) (UniProt P18031); experiment: Inhibition of PTP1B assessed as p-nitrophenolate ion production at 100 uM pretreated for 10 mins measured after 30 mins; procedure, shortened: as §4
T2 sequence (whole entry): T1 sequence (P18031 whole entry)

[13] = target: T3, Glucose-6-phosphatase catalytic subunit 1 (Homo sapiens) (UniProt P35575); experiment: Inhibition of glucose-6-phosphatase assessed as inositol phosphate release at 100 uM after 30 mins; settings: in the assay text read “inorganic phosphate” for “inositol phosphate”
T3 sequence (whole entry): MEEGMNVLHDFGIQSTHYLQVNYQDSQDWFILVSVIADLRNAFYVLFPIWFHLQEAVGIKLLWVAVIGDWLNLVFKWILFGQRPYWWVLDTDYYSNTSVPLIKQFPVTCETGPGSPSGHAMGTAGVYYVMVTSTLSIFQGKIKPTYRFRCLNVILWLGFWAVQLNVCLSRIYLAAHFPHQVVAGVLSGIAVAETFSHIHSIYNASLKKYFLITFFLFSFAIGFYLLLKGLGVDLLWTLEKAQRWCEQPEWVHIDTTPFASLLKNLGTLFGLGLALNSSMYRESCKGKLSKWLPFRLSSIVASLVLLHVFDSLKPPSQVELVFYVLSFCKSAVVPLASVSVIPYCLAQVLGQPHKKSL
Procedure, shortened: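 Glucose-6-phosphatase was assayed in 0.3 M citrate pH 6.0 with 28 mM EDTA, 14 mM NaF, 200 mM glucose-6-phosphate and enzyme protein. After 30 min at 37 °C the reaction was stopped with 10% TCA. Activity was expressed as µmol Pi released per min per mg protein.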

Rattus norvegicus [14] = experiment: Antihyperglycemic activity in Charles Foster-Wistar albino rat sucrose loaded model assessed as decrease of blood glucose level at 100 mg/kg, po administered 30 mins before glucose challenge measured up to 120 mins by glucometer; assay type: functional; set-up: scale not given: the % may be the effect or the level left; settings: in the assay text read “Sprague-Dawley” for “Charles Foster-Wistar”
Procedure, shortened: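 Sprague–Dawley male rats with blood glucose 60–80 mg/dl, 5–6 per group, received 100 mg/kg orally as a suspension in 1.0% gum acacia; controls received vehicle. Sucrose 10.0 g/kg was given orally 30 min later. Glucose was read by glucometer at 30, 60, 90 and 120 min. Food was withheld. Percent activity came from AUC versus control.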

Mus musculus [15] = species: Mus musculus; experiment: Antihyperglycemic activity in C57BL/KsBom-db db/db mouse assessed as decrease in blood glucose AUC level measured on day 5 by oral glucose tolerance test (reference value: 30730 +/- 3687 %); assay type: functional; set-up: scale not given: the % may be the effect or the level left
[16] = Inhibition of glycogen phosphorylase assessed as […] phosphate release after 30 mins; procedure, shortened: as §3

SMILES: CC1(C)CC(=O)C2=C(C1)NC(c1ccccc1)=CC2c1ccc(F)cc1 (stereo not drawn)
- Activity (Rattus norvegicus [1]): -22.45%
- Activity (Rattus norvegicus [2]): 32.3%
- inhibition [3]: 14.6%
- inhibition [4]: inactive
- ED50 (Rattus norvegicus [5]): 47.3 mg/kg
- Activity (Mus musculus [6]): -32.6%
- Activity (Rattus norvegicus [7]): -26.34%
- Activity (Rattus norvegicus [8]): 29.9%
- inhibition [9]: inactive
- Activity (Rattus norvegicus [10]): -18.83%
- pIC50 [11]: 5.54
- inhibition [12]: 88.2%
- inhibition [13]: 7.38%
- Activity (Rattus norvegicus [14]): 41.3%
- Activity (Mus musculus [15]): -13.2%

SMILES: CC1(C)CC(=O)C2=C(C1)NC(c1ccccc1)=CC2c1ccccc1 (stereo not drawn)
- Activity (Rattus norvegicus [1]): -17.89%
- Activity (Rattus norvegicus [2]): 13.3%
- inhibition [3]: inactive
- inhibition [4]: 34.3%
- Activity (Rattus norvegicus [7]): -16.45%
- Activity (Rattus norvegicus [8]): 17.3%
- inhibition [9]: 12%
- Activity (Rattus norvegicus [10]): -19.23%
- inhibition [12]: 41.8%
- inhibition [13]: inactive
- Activity (Rattus norvegicus [14]): 24.9%

SMILES: CC1(C)CC(=O)C2=C(C1)NC(C(=O)O)=CC2c1ccc(Cl)cc1 (stereo not drawn)
- Activity (Rattus norvegicus [1]): -17.45%
- Activity (Rattus norvegicus [2]): 12.2%
- inhibition [3]: 63.4%
- inhibition [4]: inactive
- Activity (Rattus norvegicus [7]): -11.97%
- Activity (Rattus norvegicus [8]): 16.6%
- inhibition [9]: inactive
- Activity (Rattus norvegicus [10]): -15.38%
- pIC50 [16]: 5.01
- inhibition [12]: 25.4%
- inhibition [13]: inactive
- Activity (Rattus norvegicus [14]): 13.7%

SMILES: CC1(C)CC(=O)C2=C(C1)NC(c1ccccc1)=CC2c1ccc(Cl)cc1 (stereo not drawn)
- Activity (Rattus norvegicus [1]): -25.56%
- Activity (Rattus norvegicus [2]): 16.4%
- inhibition [3]: 5.89%
- inhibition [4]: 12.1%
- Activity (Rattus norvegicus [7]): -19.32%
- Activity (Rattus norvegicus [8]): 18.9%
- inhibition [9]: inactive
- Activity (Rattus norvegicus [10]): -22.47%
- pIC50 [11]: 5.20
- inhibition [12]: 84.9%
- inhibition [13]: 7.16%
- Activity (Rattus norvegicus [14]): 23.5%

SMILES: O=C1CCCC2=C1C(c1ccc(F)cc1)C=C(c1ccccc1)N2 (stereo not drawn)
- Activity (Rattus norvegicus [2]): 24.1%
- inhibition [3]: 17.4%
- inhibition [4]: inactive
- Activity (Rattus norvegicus [8]): 19.6%
- inhibition [9]: inactive
- pIC50 [11]: 4.90
- inhibition [12]: 70.3%
- inhibition [13]: 21.9%
- Activity (Rattus norvegicus [14]): 34.5%

SMILES: O=C1CCCC2=C1C(c1ccc(Cl)cc1)C=C(c1ccccc1)N2 (stereo not drawn)
- Activity (Rattus norvegicus [1]): -6.7%
- Activity (Rattus norvegicus [2]): 16.9%
- inhibition [3]: 19.3%
- inhibition [4]: 27.9%
- Activity (Rattus norvegicus [7]): -7.89%
- Activity (Rattus norvegicus [8]): 12.9%
- inhibition [9]: inactive
- Activity (Rattus norvegicus [10]): -5.9%
- inhibition [12]: 24.7%
- inhibition [13]: 8.21%
- Activity (Rattus norvegicus [14]): 24.7%

SMILES: COc1ccc(C2C=C(C(=O)O)NC3=C2C(=O)CC(C)(C)C3)cc1 (stereo not drawn)
- Activity (Rattus norvegicus [1]): -24.63%
- Activity (Rattus norvegicus [2]): 33.2%
- inhibition [3]: 78.3%
- inhibition [4]: 11.2%
- ED50 (Rattus norvegicus [5]): 48.6 mg/kg
- Activity (Mus musculus [6]): -39.6%
- Activity (Rattus norvegicus [7]): -19.34%
- Activity (Rattus norvegicus [8]): 29.7%
- inhibition [9]: 5.7%
- Activity (Rattus norvegicus [10]): -21.82%
- pIC50 [16]: 5.23
- inhibition [12]: 35.4%
- inhibition [13]: inactive
- Activity (Rattus norvegicus [14]): 42.7%
- Activity (Mus musculus [15]): -17.9%

SMILES: CC1(C)CC(=O)C2=C(C1)NC(C(=O)O)=CC2c1ccc(Br)cc1 (stereo not drawn)
- Activity (Rattus norvegicus [2]): 13.6%
- inhibition [3]: 81.3%
- inhibition [4]: inactive
- Activity (Rattus norvegicus [8]): 17.8%
- inhibition [9]: inactive
- pIC50 [16]: 5.28
- inhibition [12]: 12.3%
- inhibition [13]: inactive
- Activity (Rattus norvegicus [14]): 31.7%

SMILES: CC1(C)CC(=O)C2=C(C1)NC(C(=O)O)=CC2c1ccccc1 (stereo not drawn)
- Activity (Rattus norvegicus [1]): -8.99%
- Activity (Rattus norvegicus [2]): 16.7%
- inhibition [3]: 77.3%
- inhibition [4]: 4.6%
- Activity (Rattus norvegicus [7]): -13.86%
- Activity (Rattus norvegicus [8]): 18.3%
- inhibition [9]: 14.6%
- Activity (Rattus norvegicus [10]): -7.89%
- pIC50 [16]: 5.21
- inhibition [12]: 28.9%
- inhibition [13]: 17.1%
- Activity (Rattus norvegicus [14]): 28.9%

SMILES: Cc1ccc(C)c(OCCCC(C)(C)C(=O)O)c1 [GEMFIBROZIL]
- Activity (Rattus norvegicus [1]): -37.56%
- Activity (Rattus norvegicus [7]): -36.21%
- Activity (Rattus norvegicus [10]): -39.43%

SMILES: CCOC(=O)C1(O)CC(c2ccc(F)cc2)C2=C(CC(C)(C)CC2=O)O1 (stereo not drawn)
- Activity (Rattus norvegicus [1]): -10.3%
- inhibition [3]: 14.9%
- inhibition [4]: inactive
- Activity (Rattus norvegicus [7]): -8.2%
- inhibition [9]: inactive
- Activity (Rattus norvegicus [10]): -17.2%
- inhibition [12]: 5.3%
- inhibition [13]: inactive
- Activity (Rattus norvegicus [14]): 15.3%
